NPY-Y2 antag: antagonists of human neuropeptide Y receptor Y2; hit rate 0.99% among 140,000; inhibition, % at 2.7 µM; P49146; AID 793; NPY-Y2 expressing cells, antagonist mode;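 note: 0% = vehicle with agonist challenge and 100% = reference antagonist with challenge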
NPY1 pot ag: human NPY-Y1 potentiation or agonism, primary screen; P25929; NPY-Y1 expressing cells, potentiator/agonist activation; activation, % at 3.6 µM; hit rate 0.37% among 220,000; in the data active = activation above about 33%, passing the limit was not always enough;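 note: cells stimulated with NPY at EC10 then isoproterenol at EC100; 0% = low agonist plus stimulus and 100% = saturating agonist plus stimulus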
Target sequence (P25929 whole entry, looked up): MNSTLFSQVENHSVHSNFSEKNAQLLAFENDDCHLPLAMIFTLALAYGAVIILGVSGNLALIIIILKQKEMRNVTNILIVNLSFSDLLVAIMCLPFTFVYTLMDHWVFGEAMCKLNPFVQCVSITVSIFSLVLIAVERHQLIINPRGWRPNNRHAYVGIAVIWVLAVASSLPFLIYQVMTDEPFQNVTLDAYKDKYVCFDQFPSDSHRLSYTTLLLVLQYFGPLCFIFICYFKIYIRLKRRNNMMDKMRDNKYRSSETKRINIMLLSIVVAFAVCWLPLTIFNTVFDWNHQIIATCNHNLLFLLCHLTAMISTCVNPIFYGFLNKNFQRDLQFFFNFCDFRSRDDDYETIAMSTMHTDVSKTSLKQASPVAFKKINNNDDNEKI
EP2 antag: EP2 receptor (human) inhibition | P43116 | C6 glioma cells expressing human EP2, cAMP TR-FRET; cells stimulated with saturating PGE2 | inhibition, % at 25 µM | hit rate 0.52% among 260,000 | AID 1422;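 active = percent inhibition above 40 after rounding to a whole number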;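 note: rat C6 glioma host cells with rolipram phosphodiesterase inhibitor present; the protocol text gives 20 µM as final concentration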
Target sequence (P43116 whole entry, looked up): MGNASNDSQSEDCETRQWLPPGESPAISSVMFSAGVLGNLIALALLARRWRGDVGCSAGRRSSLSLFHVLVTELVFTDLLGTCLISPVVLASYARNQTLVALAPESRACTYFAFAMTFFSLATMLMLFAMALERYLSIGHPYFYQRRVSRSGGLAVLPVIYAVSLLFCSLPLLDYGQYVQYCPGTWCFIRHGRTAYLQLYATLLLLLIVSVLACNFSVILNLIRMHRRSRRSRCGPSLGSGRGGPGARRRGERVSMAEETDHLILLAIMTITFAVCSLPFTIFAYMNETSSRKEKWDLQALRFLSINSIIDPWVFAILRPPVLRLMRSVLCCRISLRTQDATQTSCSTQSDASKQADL
EP2 modulator: modulators of human EP2 prostaglandin E2 receptor. EP2-expressing cells, cAMP HTRF FRET, PGE2 co-stimulation. hit rate 0.83% among 260,000. AID 940. induction, % at 25 µM;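 active = compounds whose cAMP rise, as percent of the full-agonist control response, exceeds 60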;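 note: rat C6 glioma line stably carrying human EP2 under a CMV promoter; the protocol text gives 20 µM as final concentration; 100% = response of wells given 1 µM PGE2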
NPY Y1 blocker: antagonists of human neuropeptide Y receptor Y1. hit rate 1% among 200,000. inhibition, % at 3.6 µM. HEK293-CNG Y1 cells, membrane potential fluorescence; NPY at EC95, then isoproterenol;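 active = inhibition above the campaign mean inhibition of all tested compounds plus 3 SD, cut at about 20% in these data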;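 note: 0% = DMSO wells given NPY plus isoproterenol and 100% = isoproterenol alone without NPY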
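Test system: HEK293 cells co-expressing NPY Y1 receptor and cyclic-nucleotide gated channel; Also added: NPY (25 nM), isoproterenol (1 µM), Ro 20-1724 (25 µM); Compound dosing: one concentration, 3.6 µM, in 0.4% DMSO; Timing: dye 3 h, compound 60 min room temperature, stimulation 45 min; Technique: Membrane-potential fluorescent dye readout.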
NPY-Y2 PAM-ag: potentiators or agonists of human neuropeptide Y receptor Y2; P49146; cells expressing NPY-Y2, potentiator/agonist read-out; activation, % at 3.6 µM; hit rate 0.45% among 220,000; in the data active = activation above about 27%;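 note: cells stimulated with NPY near EC25 plus isoproterenol at EC100; 0% = vehicle plus submaximal agonist and 100% = vehicle plus saturating agonist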
NPY-Y1 ant conf: confirmation of human neuropeptide Y receptor Y1 antagonists; shares compounds with NPY Y1 blocker; inhibition, % at 3.6 µM; HEK293-CNG NPY-Y1, membrane potential fluorescence, cAMP; NPY challenge against isoproterenol-raised cAMP; hit rate 21% among 1,200; in the data active = inhibition above about 20%;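 note: 0% = vehicle with agonist plus stimulus and 100% = stimulus alone without agonist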
NPY-Y2 antag ct: human NPY-Y2 antagonism in NPY-Y1 counter-screen. HEK293 NPY-Y2 CNG membrane potential fluorescence; cells given NPY, then isoproterenol. inhibition, % at 3.6 µM. shares compounds with NPY Y1 blocker. AID 1255. hit rate 28% among 1,200;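 note: 0% = DMSO with agonist challenge and 100% = reference antagonist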
Numbers without * were called inactive; nt = not tested or not shown. In the library only some 2.8% were active in any assay of this set; here they are far more common. Cut-off read from the data, not from the text of the source, unless noted: active = inhibition above about 17%; inactive = the rest.

SMILES	NPY-Y2 antag	NPY1 pot ag	EP2 antag	EP2 modulator	NPY Y1 blocker	NPY-Y2 PAM-ag	NPY-Y1 ant conf	NPY-Y2 antag ct
CCCCCCC(=O)Nc1nc(C)c(-c2csc(Nc3ccc(Cl)cc3)n2)s1	5.3	9.6	24.4	10.0	24.9*	-9.0	15.0	3.8
COc1ccc(Br)cc1CN(C)CC(=O)NCCc1ccccc1	nt	-1.1	5.3	24.8	6.7	-15.6	nt	nt
CC(=O)NC1(c2ccccc2F)CCN(Cc2cn[nH]c2-c2cccs2)CC1	nt	nt	7.9	2.3	nt	nt	nt	nt
Cc1ccsc1-c1nc(CSCC(=O)NCc2ccc3c(c2)OCO3)c(C)o1	3.8	-4.9	nt	9.9	20.6*	-16.1	10.8	8.0
Cc1oc(-c2ccc(Cl)cc2)nc1CN1CCC(C(=O)N2CCc3ccccc3C2)CC1	14.2	-30.1	nt	-57.5	9.9	-19.1	nt	nt
CO/N=C(\CS(=O)(=O)Cc1ccc(OC)cc1)c1ccc(Cl)cc1	6.4	13.6	-1.0	-41.8	1.3	1.2	nt	nt
CCc1cc2cc(C)ccc2nc1SCC(=O)Nc1ccccc1C	nt	nt	9.9	35.0	nt	nt	nt	nt
CCCOc1ccc(Cc2c(Cl)nc(SC)nc2OC)cc1	6.3	12.0	2.3	10.4	3.1	9.1	nt	nt
COc1ccc(CN(Cc2cn[nH]c2-c2cccs2)CC2CCCO2)cc1OC (centres undefined)	nt	nt	6.2	21.8	nt	nt	nt	nt
COc1cccc(-c2cc(C(=O)N3CCN(C(c4ccccc4)c4ccccc4)CC3)no2)c1	6.8	-31.1	4.3	37.3	23.6*	-6.3	6.5	7.6
CCCCOC(=O)c1ccc(NC(=S)NC(=O)c2c(Cl)cnn2C)cc1	8.0	-36.1	18.4	27.9	25.2*	-15.4	9.1	12.2
CCCCCCCn1c(=N)n(CC(O)c2ccco2)c2ccccc21 (centres undefined)	nt	-12.0	8.9	-67.7	32.9*	-33.6	24.5*	23.5*
CCOc1ccc(NC(=O)C2CCN(S(=O)(=O)c3ccccc3)CC2)cc1	nt	nt	5.5	-22.6	nt	nt	nt	nt
O=C(c1nc2ccccc2s1)C1CCN(C(=O)C2=Cc3ccccc3OC2)CC1	nt	nt	nt	-75.1	nt	nt	nt	nt
c1ccc(-c2ccccc2OCCCN2CCCCCC2)cc1	nt	-14.9	6.9	-17.7	26.1*	-9.9	11.5	12.7
COc1cccc(NC(=O)NC(C)C2CC3CCC2C3)c1 (centres undefined)	nt	-8.6	6.9	-42.1	23.5*	-16.4	2.7	34.3*
CC(=O)Nc1ccc(S(=O)(=O)N(CCO)Cc2ccccc2)cc1	-0.4	-10.1	4.8	7.5	4.0	-0.7	nt	nt
COc1ccc(OC)c(-c2csc(N(CCc3ccccc3)C(=O)c3cccs3)n2)c1	nt	nt	9.9	28.9	nt	nt	nt	nt
CCN(Cc1ccccc1)C(c1cccc(C#N)c1)c1nnnn1C(C)(C)C (centres undefined)	7.9	-13.7	1.9	43.2	32.8*	-14.2	3.5	5.3
Cc1cc2cc(C)c(NCCNC(=O)c3ccccc3)nc2cc1C	nt	-58.8	13.8	-16.4	45.5*	-53.2	31.8*	37.3*
O=C(c1cccs1)N1CCC[C@@H]1Cn1nc(-c2cccs2)ccc1=O	nt	nt	10.5	-17.9	nt	nt	nt	nt
Oc1ccc(-c2[nH]ncc2-c2cnn(-c3ccccc3)c2)c(O)c1	nt	13.2	13.1	-41.8	25.3*	11.1	12.2	-1.1
COc1ccc(C)cc1S(=O)(=O)NC1(CN2CCOCC2)CCCCC1	nt	nt	5.2	8.9	nt	nt	nt	nt
COc1ccc(C2Nc3ccccc3C(=O)N2c2ccccc2)cc1COc1ccccn1 (centres undefined)	4.4	7.5	5.1	24.1	22.0*	-7.1	9.7	7.2
Cn1ccnc1C1(O)CCN(CC(=O)Nc2ccccc2Cl)CC1	nt	nt	nt	20.7	nt	nt	nt	nt
SMILES	NPY-Y2 antag	NPY1 pot ag	EP2 antag	EP2 modulator	NPY Y1 blocker	NPY-Y2 PAM-ag	NPY-Y1 ant conf	NPY-Y2 antag ct
COC(=O)C(C)Sc1nnc(COc2ccc(Cl)cc2)n1C (centres undefined)	nt	nt	21.9	12.3	nt	nt	nt	nt
O=C(CSCc1nc2ccccc2[nH]1)N1CCN(c2cccc(Cl)c2)CC1	-2.4	-8.3	9.7	-11.0	21.2*	-17.1	4.2	4.3
O=C(Nc1ccc(N2CCN(C(=O)c3ccco3)CC2)cc1)c1ccc2c(c1)OCO2	2.2	11.7	8.8	3.0	-2.3	1.9	nt	nt
CCCCN(CC)CCCNC(=O)c1cn(CC)c2ccc(S(=O)(=O)N3CCc4ccccc4C3)cc2c1=O	nt	-13.0	1.3	-37.5	21.9*	-5.4	16.1	29.4*
CCNC(=S)N(Cc1ccc(OC)cc1)Cc1cc2ccc(C)c(C)c2[nH]c1=O	nt	nt	7.2	-22.1	nt	nt	nt	nt
c1ccc2c(c1)CC/C2=N/Nc1nc2ccccc2[nH]1	nt	-36.9	1.5	-55.4	26.4*	-11.0	20.4*	20.8*
CN1CCc2c(n(CC(O)CNCc3ccccc3)c3ccccc23)C1=O (centres undefined)	nt	-30.8	4.2	-16.0	22.5*	-15.8	13.0	15.3
CN(C(=O)CSc1nc(-c2ccccc2)cc(C(F)(F)F)n1)C1CCCCC1	nt	nt	8.0	51.9	nt	nt	nt	nt
CC1(C)C2CCC1(C)C(OCC[N+](C)(C)CC(=O)OC1CCCCC1)C2 (centres undefined)	1.6	-46.8	6.3	0.9	23.7*	2.2	10.3	14.0
CCN1C(=O)C(CC(=O)Nc2ccc(OC)cc2)N(CCc2ccccc2)C1=S (centres undefined)	nt	22.5	4.2	-41.4	-0.8	13.2	nt	nt
CCOC(=O)C1=C(c2ccccc2)O/C(=C(/C#N)C(F)(F)F)S1	11.9	-38.6	-0.5	11.8	31.8*	-13.8	10.3	42.4*
S=c1[nH]nc(-c2ccco2)n1/N=C/c1cccs1	7.8	0.2	12.2	7.8	3.3	-5.6	nt	nt
C=CCOc1ccc(Br)cc1/C=N/O	11.4	-44.9	14.0	13.4	24.4*	-9.2	12.1	7.1
CCN1CCN(C(=O)C2CCN(S(=O)(=O)c3ccccc3)CC2)CC1	nt	nt	0.9	-2.1	nt	nt	nt	nt
CCCC(=O)N1c2ccc(-c3csc(NC(=O)c4cccc(OC)c4)n3)cc2CC1C (centres undefined)	nt	nt	6.9	-47.8	nt	nt	nt	nt
Cc1oc(-c2ccc(Cl)cc2)nc1CN1CCC(C(=O)N2CCN(Cc3ccccc3)CC2)CC1	16.9	-59.1	nt	-47.2	25.3*	-19.5	20.9*	28.7*
Cc1cc(OCC(C)C)ccc1/C(O)=C1/C(=O)C(=O)N(Cc2cccnc2)C1c1ccncc1 (centres undefined)	0.5	13.0	28.8	60.1	-2.3	2.3	nt	nt
Cc1cccc(NC(=O)NNC(=O)c2cc3ccccc3cc2O)c1C	nt	-20.9	4.8	-34.6	24.0*	-5.0	15.1	13.4
Cc1cccc(C)c1NC(=O)CN1C(=O)C(C)(C)Oc2ccc(C(=O)NC(C)C)cc21	nt	nt	5.1	-4.8	nt	nt	nt	nt
COCCNc1c(-c2ccccc2Cl)nc2cnccn12	nt	nt	nt	-10.0	nt	nt	nt	nt
O=C(Nc1ccc(N2CCCC2)cc1)c1ccccc1F	0.2	12.2	23.4	14.8	0.1	3.8	nt	nt
Cc1ccc(C)c(Cn2c(CO)nc3ccccc32)c1	6.8	-25.7	9.5	30.3	20.6*	-38.8	9.2	9.2
